Screening data: PubChem BioAssay, several laboratories
Compounds with a hit are over-represented: about 1.4% of the library has one in this group of screens.
FXIa inh 1536: human FXIa protease inhibitors, primary screen, biochemical, 1536-well | purified FXIa, Boc-Glu-Ala-Arg-AMC fluorogenic substrate | inhibition, % at 5 µM | 220,000 compounds, 0.14% hits;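 active means inhibition of at least 40%; inactive means inhibition below 40%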;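 further: fluorescence of freed AMC excited at 355 nm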
KLK5 inh: human KLK5 protease inhibitors, primary screen, biochemical, 1536-well. inhibition, % at 5 µM. 210,000 compounds, 0.59% hits. AID 873, 2007. Kallikrein-5 (Homo sapiens), Q9Y337. recombinant hK5, fluorogenic AMC substrate cleavage;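 active means inhibition of 40% or more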
Furin inhibitor: human furin inhibitors, primary screen, biochemical, fluorescence intensity. P09958. purified furin, fluorogenic substrate cleavage. inhibition, % at 20 µM or 30 µM. 220,000 compounds, 0.061% hits. AID 463115, 2010; in the data active means inhibition above about 25%
Calpain2 inh: inhibitors of pig calpain II, primary screen, biochemical, fluorogenic peptide substrate, 1536-well; inhibition, % at 16 µM; 220,000 compounds, 0.37% hits; AID 1236, 2008; purified calpain II, 30 min;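 active means inhibition above about 50%, limit read from the data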
Thrombin inh: human alpha-thrombin inhibitors, primary screen, counter-screen for coagulation protease inhibitor project, biochemical, 1536-well, fluorogenic AMC substrate | Boc-VPR-AMC fluorogenic substrate cleavage | inhibition, % at 5 µM | 220,000 compounds, 0.26% hits | AID 1046, 2008;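 active means inhibition at or above 40%; inactive means inhibition below 40%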
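Test system: human alpha-thrombin protein / Dosing: one concentration per compound, 5 µM, with 0.2% DMSO / Medium: pH 7.5 Tris-saline with Tween 20 / Benchmarks: no-compound enzyme wells and no-enzyme blanks / Read-out basis: percent inhibition of thrombin substrate cleavage / Timing: reaction at room temperature / Measured by: fluorescence, ex 355 nm, em 460 nm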
FXIIa inh: human FXIIa protease inhibitors, primary screen, biochemical, 1536-well; Coagulation factor XII (Homo sapiens), P00748; purified FXIIa, Boc-QGR-AMC fluorogenic substrate, 2 h; inhibition, % at 5 µM; 220,000 compounds, 0.3% hits; AID 800, 2007; in the data active means inhibition above about 40%
Target sequence (P00748 20-372 limits assumed): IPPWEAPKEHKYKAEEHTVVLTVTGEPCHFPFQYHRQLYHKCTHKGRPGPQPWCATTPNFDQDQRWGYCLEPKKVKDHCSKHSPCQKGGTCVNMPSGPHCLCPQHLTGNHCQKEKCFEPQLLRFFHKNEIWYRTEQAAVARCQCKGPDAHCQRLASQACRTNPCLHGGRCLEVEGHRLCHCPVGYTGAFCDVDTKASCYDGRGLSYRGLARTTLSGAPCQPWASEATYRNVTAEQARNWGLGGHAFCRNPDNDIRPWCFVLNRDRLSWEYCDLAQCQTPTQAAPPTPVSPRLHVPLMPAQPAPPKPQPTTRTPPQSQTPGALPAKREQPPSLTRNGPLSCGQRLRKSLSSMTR
Target sequence (P00748 373-615 limits assumed): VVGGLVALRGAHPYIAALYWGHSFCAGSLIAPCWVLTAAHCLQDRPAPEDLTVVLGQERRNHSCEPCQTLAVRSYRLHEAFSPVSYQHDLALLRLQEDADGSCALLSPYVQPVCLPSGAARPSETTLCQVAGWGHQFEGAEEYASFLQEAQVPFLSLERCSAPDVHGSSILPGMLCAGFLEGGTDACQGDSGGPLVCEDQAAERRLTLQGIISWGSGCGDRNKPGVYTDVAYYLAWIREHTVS
Each line names hits and unclear results; the compound was inactive in the other large screens.

N#C/C(=C\c1cn(Cc2ccc(C#N)cc2)c2ccccc12)C(=O)NCc1cccs1	none
CCOC(=O)N1CCN(CC(=O)Nc2sccc2C#N)CC1	Calpain2 inh 82
COc1ccc(C(c2c(NC(C)=O)sc3c2CCCC3)N2CCN(CCO)CC2)cc1OC (centres undefined)	none
COc1cc(C(=O)O/N=C2\C=CC(=O)C(C)=C2)cc(OC)c1OC	FXIIa inh 96.2
CSCCNC(=O)c1ccc(OC2CCN(CCc3ccccc3)CC2)cc1	none (no result: KLK5 inh)
NS(=O)(=O)c1ccc(Cl)cc1[N+](=O)[O-]	FXIa inh 1536 41, FXIIa inh 46
COc1ccc(CC(=O)NC2CCCc3ccccc32)cc1 (centres undefined)	none
Oc1ccc(-c2cccc(-c3ccc(O)cc3)n2)cc1	KLK5 inh 47
COCc1nnc(NC(=O)c2ccc(NC(=O)C(C)C)cc2)s1	none
CN1CCN(C(=S)c2cn(Cc3cccc(F)c3)c3ccccc23)CC1	none
O=C(C(=O)N1CCc2ccccc2C1)c1cn(CC(=O)N2CCOCC2)c2ccccc12	none
COc1ccc2c(c1)CCc1c(C(=O)NCC(C)C)noc1-2	none
COc1ccc(Cn2cnc3c(NS(C)(=O)=O)c(C)c(C)cc32)cc1	none
Cc1ccc2cc(C#N)c(SCC(=O)NNC(=O)Cc3ccccc3)nc2c1	Calpain2 inh 59
Nc1c(C(=O)Nc2ccc(Cl)c(Cl)c2)sc2nc(-c3cccnc3)ccc12	KLK5 inh 48
CCc1nnc(NS(=O)(=O)c2ccc(N=CC3=C(O)CC(C)(C)CC3=O)cc2)s1	Furin inhibitor 26 (no result: KLK5 inh)
CCc1nnc(NC(=O)CSc2nnc(CNc3cccc(Cl)c3)n2CC)s1	none
Cn1c(=O)c2cc(NC(=O)c3ccccc3Cl)c(=O)oc2n(C)c1=O	Thrombin inh 80
O=C(C[n+]1cnn(CC(=O)c2ccc(Cl)cc2Cl)c1)c1ccc([N+](=O)[O-])cc1	Thrombin inh 51
Cc1cc(C(=O)Nc2ccc(N3CCCC3)c(Cl)c2)ccc1[N+](=O)[O-]	Calpain2 inh 50.1
O=C(CCCn1c(=S)[nH]c2cc3c(cc2c1=O)OCO3)N1CCN(c2ccccc2)CC1	KLK5 inh 129.6
Cc1ccc(NS(=O)(=O)c2ccc(C(=O)OCC(=O)Nc3cc(C)on3)cc2)cc1	FXIa inh 1536 101.9, KLK5 inh 48.0
Cc1cc(C)cc(-n2c(C)cc(/C=N/NC(=O)CN(c3c(C)cccc3C)S(C)(=O)=O)c2C)c1	none
O=C(C1=C(O)C(=O)N(CCN2CCOCC2)C1c1ccncc1)c1ccco1 (centres undefined)	none
CCN(CC)CCCNC(=O)Cn1cnc2ccc(S(=O)(=O)N3CCC(C)CC3)cc2c1=O	KLK5 inh 45
COc1ccc(NC(=O)CN(C)S(=O)(=O)c2cccc3nsnc23)cc1OC	none
Cc1ccc(NC(=O)CSCC(N)=O)cc1C	KLK5 inh 41.9, FXIIa inh 41.9
O=C(CN1C(=O)c2ccccc2C1=O)Nc1ccc(-c2nc3ccccc3o2)cc1	Calpain2 inh 95.9
COc1ccc(CCn2nnnc2C(CC(C)C)N2CCN(c3ncccn3)CC2)cc1OC (centres undefined)	none
O=C(CSC1=NCCS1)Nc1ccccc1F	none
Fc1cc2ncn(Cc3ccccc3)c2cc1F	none
COC(=O)c1c(C)nn(-c2ccccc2)c1-n1cccc1	Thrombin inh 41
CCN1CCN(C(=O)CN2C(=O)c3cccc4cccc2c34)CC1	none
COc1ccc(/C=C/C(=O)OCc2cccc([N+](=O)[O-])c2)cc1	none
Oc1c(Cl)cc(Cl)cc1C(C#Cc1ccccc1)N1CCOCC1 (centres undefined)	Calpain2 inh 53
CCN(/N=C/C=C/c1ccccc1)c1cc(=O)n(C)c(=O)[nH]1	Calpain2 inh 52
CCOc1cc(S(=O)(=O)NCc2ccc(OC)cc2)c(OCC)cc1-n1cnnn1	KLK5 inh 46, Thrombin inh 69
CCc1nnc(NC(=O)c2ccc(NC(=O)C(C)C)cc2)s1	FXIa inh 1536 43
COCCCNC(CC(=O)Nc1ccccc1C(=O)OC)C(=O)O (centres undefined)	Furin inhibitor 28 (no result: FXIa inh 1536, KLK5 inh, Calpain2 inh, Thrombin inh, FXIIa inh)
COc1ccc(NC(=O)c2noc(C(C)C)c2[N+](=O)[O-])cc1	Calpain2 inh 53 (no result: KLK5 inh)
Cn1cnc([N+](=O)[O-])c1Oc1ccc2ccccc2c1	none
CC(Nc1nc2ncn(Cc3ccccc3)c2c(=O)[nH]1)C(=O)O (centres undefined)	Thrombin inh 62.0
O=C(Nc1nnc(-c2ccccn2)o1)c1ccc(Br)cc1	none
CC(=O)c1c(N2CCN(c3ccccc3)CC2)nc(=S)n(-c2ccccc2)c1C	none
CCCCCCCCCC(=O)N1c2ccccc2NC(=O)C1CC(=O)Nc1ccc(C(=O)O)cc1 (centres undefined)	Calpain2 inh 53
Cc1ccc(-c2cc(C(=O)Nc3ccc(S(=O)(=O)Nc4cc(C)on4)cc3)c3ccccc3n2)c(C)c1	FXIIa inh 72
O=C(Nc1nc(=O)[nH]s1)c1ccccc1	Calpain2 inh 57
Cc1ccc(-n2c(C)cc(/C=N/NC(=O)CN(c3ccc(C)cc3C)S(C)(=O)=O)c2C)cc1	KLK5 inh 42
O=C(Nc1ncc(Cc2ccccc2)s1)c1cccs1	FXIIa inh 42.1
Clc1ccc(-c2nnnn2-c2ccc(Cl)c(Cl)c2)cc1Cl	Calpain2 inh 55.3
Cn1c(SCC(=O)NCc2cccs2)nnc1-c1cccs1	KLK5 inh 52
CCN(c1ccccc1)S(=O)(=O)c1ccc(C(=O)Nc2nnc(COC)o2)cc1	FXIIa inh 55
Cc1ccc(CNC(C)(C)CO)cc1	none
CCOC(=O)c1ccc(CC(=O)c2oc3cc(O)ccc3c2C)o1	none
NC(=O)c1ccc(NC(=O)COC(=O)/C=C/c2ccc3c(c2)OCO3)cc1	KLK5 inh 57
CCC(=O)N/C(=N/c1nc(C)cc(C)n1)Nc1ccc(OC)cc1	Thrombin inh 51.3
Cc1ccc(O)c(NC(=O)c2noc(C(C)C)c2[N+](=O)[O-])c1	none
Cc1ccn(CC(C)C(=O)O)n1 (centres undefined)	none
CCCn1[nH]cc(SC)c(=O)c1=O	KLK5 inh 122
C[C@]12C=CC(=O)C=C1CCC1C3CC[C@](O)(C(=O)CO)[C@@]3(C)CC3OC312 (some centres undefined)	none
